pIC50, pKi: −log10 of the molar value. Square brackets hold non-standard residues; d marks the D form. Peptide text beside a SMILES is read from it. * marks the point of attachment. NH(9-Et-carbazol-3-yl) = CCn1c2ccccc2c2cc(N*)ccc21; X1 = O=C(C(O)C(O)C(O)C(O)CO)*; Boc = CC(C)(C)OC(=O)*; Sar = CNCC(=O)O
Assays:
[1] = tested on: Plasmodium falciparum; assay: Relative rate of hydrolysis by Plasmodium falciparum 68 neutral proteinase; type: functional
In short: (§1)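 Pf 68 proteinase purified from FcR-3 schizonts, incubated with peptidyl-AEC substrates (0.5-2.0 mM) in 50 mM Tris-HCl pH 7.4, 30 min at 37 °C. Free AEC extracted into ethyl acetate, fluorescence read at ex 370/em 430 nm. A 10 μg/mL trypsin total-release digest served as reference. Km and rates from Lineweaver-Burk plots; Vrel is the rate relative to S-1.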

[2] = tested on: Plasmodium falciparum; assay: Substrate affinity for Plasmodium falciparum 68 neutral proteinase.; type: functional; in short: as §1
[3] = tested on: Plasmodium falciparum; assay: Inhibitory activity against Plasmodium falciparum 68 neutral proteinase; type: functional; conditions: read-out: I50
In short: (§2)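 Purified Pf 68 proteinase (FcR-3 schizonts; chromatofocusing then gel filtration; 20 μL extract). Inhibitors at 0.005-1 mM preincubated with 0.19 mM GlcA-Val-Leu-Gly-Lys-AEC in 50 mM Tris-HCl pH 7.4, then 30 min at 37 °C. Released AEC extracted into ethyl acetate, fluorescence read at ex 370/em 430 nm. Enzyme-free control for each inhibitor. I50 read from the activity-versus-concentration plot.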

[4] = tested on: Plasmodium falciparum; assay: Inhibitory activity against Plasmodium falciparum 68 neutral proteinase.; type: functional; in short: as §2
[5] = tested on: Plasmodium falciparum; assay: In vitro inhibition of Plasmodium falciparum 68 neutral proteinase activity by reinvasion of red blood cells; type: functional, organism-based
In short: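 Synchronized schizonts (44-48 h) from a 4-h synchronized culture, collected by Plasmagel, added to washed healthy erythrocytes at 5% hematocrit to 4-5% parasitemia, with peptide in complete medium with 5% serum. Incubated 4-6 h in a candle jar. New rings counted on Giemsa smears (5000 RBC). Inhibition = 100 − (R/R0 × 100). IC50 from 6-h runs, 5% initial segmenters, triplicate.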

[6] = tested on: Plasmodium falciparum; assay: Reaction velocity for Plasmodium falciparum 68 neutral proteinase.; type: functional; in short: as §1

Compound | Vrel [1] | Km [2] | pIC50 [3] | pKi [4] | pIC50 [5] | Vm [6]
CCn1c2ccccc2c2cc(NC(=O)[C@H](CCCCN)NC(=O)CNC(=O)[C@H](CO)NC(=O)C(O)C(O)C(O)C(O)CO)ccc21 (some centres not stated) | 140 | 730 µM |  |  |  | 
CC(C)C[C@H](NC(=O)[C@@H](NC(=O)[C@H](O)[C@@H](O)[C@H](O)[C@H](O)CO)C(C)C)C(=O)NCC(=O)N[C@@H](CCCCN)C(=O)O |  |  | < 2.70 | < 2.60 | < 2.00 | 
CCn1c2ccccc2c2cc(NC(=O)[C@H](CCCCN)NC(=O)CN(C)C(=O)[C@H](CC(C)C)NC(=O)[C@@H](NC(=O)C(O)C(O)C(O)C(O)CO)C(C)C)ccc21 (some centres not stated) (X1-VL[Sar]K-{NH(9-Et-carbazol-3-yl)}) | 80 | 1670 µM |  |  |  | 
CCNC(=O)[C@H](CCCCN)NC(=O)CNC(=O)[C@H](CC(C)C)NC(=O)[C@@H](NC(=O)[C@H](O)[C@@H](O)[C@H](O)[C@H](O)CO)C(C)C |  |  | 3.33 | 3.32 | 3.05 | 
CCNC(=O)CNC(=O)[C@H](CCCN=C(N)N)NC(=O)[C@H](Cc1ccccc1)NC(=O)[C@H](CC(=O)O)NC(C)=O (Ac-DFRG-NHEt) |  |  |  | < 2.60 | < 2.00 | 
CC(C)C[C@H](NC(=O)[C@@H](NC(=O)[C@H](O)[C@@H](O)[C@H](O)[C@H](O)CO)C(C)C)C(=O)NCC(=O)N[C@@H](CCCCN)C(=O)N(C)CC(=O)O |  |  | 3.49 | 3.60 |  | 
CC[C@H](C)[C@H](NC(=O)C(O)C(O)C(O)C(O)CO)C(=O)N[C@H](C(=O)NCC(=O)N[C@@H](CCCCN)C(=O)Nc1ccc2c(c1)c1ccccc1n2CC)C(C)C (some centres not stated) (X1-IVGK-{NH(9-Et-carbazol-3-yl)}) | 43 | 950 µM |  |  |  | 
CCn1c2ccccc2c2cc(NC(=O)[C@H](CCCCN)NC(=O)CNC(=O)[C@H](CC(C)C)NC(=O)[C@@H](NC(=O)OC(C)(C)C)C(C)C)ccc21 (Boc-VLGK-{NH(9-Et-carbazol-3-yl)}) | 11 | 1140 µM |  |  |  | 
CCn1c2ccccc2c2cc(NC(=O)[C@H](CCCCN)NC(=O)CNC(=O)[C@H](CC(C)C)NC(=O)[C@@H](NC(=O)C(O)C(O)C(O)C(O)CO)C(C)C)ccc21 (some centres not stated) (X1-VLGK-{NH(9-Et-carbazol-3-yl)}) | 100 | 380 µM |  |  |  | 35 uM ml-1
CC(C)C[C@H](NC(=O)[C@@H](NC(=O)[C@H](O)[C@@H](O)[C@H](O)[C@H](O)CO)C(C)C)C(=O)N(C)CC(=O)N[C@@H](CCCN=C(N)N)C(=O)N(C)CC(=O)O |  |  | 2.70 | 2.60 |  | 
CCn1c2ccccc2c2cc(NC(=O)[C@H](CCCCN)NC(=O)[C@H](C)NC(=O)[C@H](C)NC(=O)[C@H](C)NC(=O)C(O)C(O)C(O)C(O)CO)ccc21 (some centres not stated) (X1-AAAK-{NH(9-Et-carbazol-3-yl)}) | 29 | 5000 µM |  |  |  | 
CCn1c2ccccc2c2cc(NC(=O)[C@H](CCCCN)NC(=O)CNC(=O)[C@H](CC(C)C)NC(=O)[C@@H](NC(=O)C(O)C(O)C(O)C(O)CO)[C@@H](C)O)ccc21 (some centres not stated) (X1-TLGK-{NH(9-Et-carbazol-3-yl)}) | 74 | 770 µM |  |  |  | 
CCn1c2ccccc2c2cc(NC(=O)[C@H](CCCCN)NC(=O)CNC[C@@H](NC(=O)C(O)C(O)C(O)C(O)CO)C(C)O)ccc21 (some centres not stated) | 23 | 5600 µM |  |  |  | 
CC(C)C[C@H](NC(=O)[C@@H](NC(=O)[C@H](O)[C@@H](O)[C@H](O)[C@H](O)CO)C(C)C)C(=O)NCC(=O)N[C@@H](CCCCN)C(=O)N1CCC[C@H]1C(=O)O |  |  | < 2.70 | < 2.60 |  | 
CCn1c2ccccc2c2cc(NC(=O)[C@H](CCCCN)NC(=O)CNC(=O)[C@@H](NC(=O)[C@@H](NC(=O)C(O)C(O)C(O)C(O)CO)C(C)C)[C@@H](C)O)ccc21 (some centres not stated) (X1-VTGK-{NH(9-Et-carbazol-3-yl)}) | 26 | 1250 µM |  |  |  | 
CCn1c2ccccc2c2cc(NC(=O)[C@H](CCCCN)NC(=O)CNC(=O)[C@H](CC(C)C)NC(=O)[C@H](CO)NC(=O)C(O)C(O)C(O)C(O)CO)ccc21 (some centres not stated) (X1-SLGK-{NH(9-Et-carbazol-3-yl)}) | 17 | 1140 µM |  |  |  | 
CCn1c2ccccc2c2cc(NC(=O)[C@H](CCCCN)NC(=O)CNC(=O)[C@H](COC(=O)c3ccccc3)NC(=O)C(O)C(O)C(O)C(O)CO)ccc21 (some centres not stated) | <3 | > 10000 µM |  |  |  | 
CCN(CC)C(=O)[C@H](CCCCN)NC(=O)CNC(=O)[C@H](CC(C)C)NC(=O)[C@@H](NC(=O)[C@H](O)[C@@H](O)[C@H](O)[C@H](O)CO)C(C)C |  |  | < 2.70 | < 2.60 | < 2.00 | 
CC(C)C[C@H](NC(=O)[C@@H](NC(=O)[C@H](O)[C@@H](O)[C@H](O)[C@H](O)CO)C(C)C)C(=O)NCC(=O)N[C@@H](CCCCN)C(=O)NC(CO)CO |  |  | 2.82 | 2.84 |  | 
CCNC(=O)[C@H](C)NC(=O)CNC(=O)[C@H](CC(C)C)NC(=O)[C@@H](NC(=O)[C@H](O)[C@@H](O)[C@H](O)[C@H](O)CO)C(C)C |  |  | < 2.70 | < 2.60 | < 2.00 | 
CCn1c2ccccc2c2cc(NC(=O)[C@H](CCCN=C(N)N)NC(=O)CNC(=O)[C@H](CO)NC(=O)C(O)C(O)C(O)C(O)CO)ccc21 (some centres not stated) | <3 | > 10000 µM |  |  |  | 
CCn1c2ccccc2c2cc(NC(=O)[C@H](CCCN=C(N)N)NC(=O)CNC(=O)[C@H](CC(C)C)NC(=O)[C@@H](NC(=O)C(O)C(O)C(O)C(O)CO)C(C)C)ccc21 (some centres not stated) (X1-VLGR-{NH(9-Et-carbazol-3-yl)}) | 89 | 400 µM |  |  |  | 
CCn1c2ccccc2c2cc(NC(=O)[C@H](CCCCN)NC(=O)CNC[C@H](CC(C)C)NC(=O)[C@H](N)C(C)C)ccc21 | <3 | > 10000 µM |  |  |  | 
CC[C@H](C)[C@H](NC(=O)C(O)C(O)C(O)C(O)CO)C(=O)N[C@H](CNCC(=O)N[C@@H](CCCN=C(N)N)C(=O)Nc1ccc2c(c1)c1ccccc1n2CC)C(C)C (some centres not stated) | 3 | 6250 µM |  |  |  | 
CCNC(=O)CNC(=O)[C@H](CCCN=C(N)N)NC(=O)[C@@H]1CCCN1C(=O)[C@H](CC(=O)O)NC(=O)OC(C)(C)C (Boc-DPRG-NHEt) |  |  | < 2.70 | < 2.60 |  | 
CC(C)C[C@H](NC(=O)[C@@H](NC(=O)[C@H](O)[C@@H](O)[C@H](O)[C@H](O)CO)C(C)C)C(=O)NCC(=O)N[C@@H](CCCN=C(N)N)C(=O)N(C)CC(=O)O |  |  | 3.00 | 2.91 |  | 
